Measurements taken from ChEMBL document CHEMBL4513216, “Probing the Open Global Health Chemical Diversity Library for Multistage-Active Starting Points for Next-Generation Antimalarials” (ACS Infect Dis, 2020).

Test: Toxicity liver stage against HepG2, at 10uM
Type: cell-based
Set-up: test concentration 10 uM, cell line HepG2-A16-CD81EGFP
Conditions: human, HepG2-A16-CD81EGFP cells; read-out: INHIBITION
Summary of the method: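 Uninfected HepG2-A16-CD81EGFP cells, 3 × 10^3 per well, 1536-well, plated on prespotted compound at 10 μM final, parasite-free screening media added to match infected plates; puromycin 10 μM positive, DMSO 0.5% negative; run in parallel with 48 h PbLuc assay at 37 °C, 5% CO2; viability by CellTiter-Glo luminescence, normalized to controls.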

| SMILES | cytotoxicity at 10 µM [%] |
| --- | --- |
| Cc1c(C)n2c(SCC(=O)N3CCC(C)CC3)nnc2[nH]c1=O | 0.351 |
| COc1ccc(NC(=O)CSc2nc(C)cc(C)n2)cn1 | -0.384 |
| CCOc1ccc(Oc2cc(CN)ccn2)cc1 | 0.102 |
| O=c1c2ccccc2nnn1CN(CC1CCOC1)C1CC1 (configuration not stated) | -0.543 |
| COc1ccc2nc3n(c2c1)[C@@H](CNC(=O)c1cncnc1)COC3 | 0.488 |
| Fc1ccc2c(c1)nc1n2[C@@H](CNCc2nccs2)COC1 | 1.07 |
| COCC(=O)N[C@H]1C[C@H]2C(=O)NC[C@@H](CCC(=O)NC3CC3)N2C1 | 10.7 |
| CCC(C)NC(=O)CCn1ccc(C)n1 (configuration not stated) | -0.634 |
| N#CCCN(CC1CCCO1)C(=O)c1ccc(C#N)cc1 (configuration not stated) | -2.45 |
| CC(C)(C)c1csc(CCNC(=O)[C@H](c2ccccc2)n2cnnn2)n1 | 2.07 |
| Cc1nnc(CNC(=O)C2CSCCC(=O)N2)o1 (configuration not stated) | -10.1 |
| O=C(c1ccc[nH]1)N1CC2(CCN(c3ncccn3)C2)C1 | 2.26 |
| CCn1nnc2c1CCN(C(=O)c1ccc3c(c1)OCO3)C2COC (configuration not stated) | 6.43 |
| CCS(=O)(=O)N1Cc2ccnn2CC(c2nc(C)no2)C1 (configuration not stated) | 6.86 |
| O=C(O)c1nnn(-c2ccc(Cl)c(C(F)(F)F)c2)c1-c1ccncc1 | 8.63 |
| COc1ccccc1Nc1nc2c(C)nn(C)c2c(=O)n1C | 2.56 |
| Cn1c(=O)oc2ccc(S(=O)(=O)N3CCC(c4ccccc4)C3)cc21 (configuration not stated) | 5.43 |
| Cc1nn(CC(=O)N2CCN(Cc3cnn(C)c3C)CC2)cc1Br | -7.55 |
| N#Cc1c[nH]nc1NCc1ccc2c(c1)OCO2 | -8.75 |
| COCCC(=O)N1Cc2nc3c(C)c(-c4cccs4)nn3c(O)c2C1 | -1.19 |
| C[C@@H]1CN(Cc2ccco2)CCN1C(=O)Cc1ccccc1F | 4.94 |
| O=C1NC2(CCCN(C(=O)CCn3cncn3)C2)Oc2ccccc21 (configuration not stated) | 3.08 |
| COc1cc2c(cc1CCC(=O)O)CCC2 | 1.11 |

| SMILES | cytotoxicity at 10 µM [%] |
| --- | --- |
| Cc1cc(-c2ccccc2)nc(C2CCCN2S(C)(=O)=O)n1 (configuration not stated) | 3.5 |
| Cc1cc(C)n2ncc(CN3C[C@@H](O)[C@H](Oc4ccccc4)C3)c2n1 | -33 |
| CCCNC(=O)c1cc(C2CCCN(Cc3ccccn3)C2)no1 (configuration not stated) | -32 |
| O=S(=O)(N1CCOCC1)N1CCCC1Cn1cccn1 (configuration not stated) | -8.18 |
| Cn1ccc(C(=O)N2CCOC(c3ccccn3)C2)cc1=O (configuration not stated) | -31.4 |
| CCc1ccccc1Nc1noc2c1CN(C(=O)CCOC)CC2 | -16.6 |
| COCCN1CCC(c2cncc(-c3cccc(Cl)c3)n2)CC1 | -29.9 |
| Cn1cnc(CNC(=O)c2ccccc2-n2cc(CN)cn2)c1 | -16.9 |
| O=C(O)COc1ccccc1CN1CCCC1c1ccncn1 (configuration not stated) | -29.2 |
| CCS(=O)(=O)NCCNc1c(C#N)cnc2c(F)cc(F)cc12 | 16.2 |
| CCOc1cccc(NCc2cnc(N3CCN(C)CC3)nc2)n1 | 1.75 |
| CCN(CC)S(=O)(=O)NC(=O)c1cc(C)n(-c2ccccc2)n1 | -9.68 |
| Cc1cc(-n2c(C)cn(CN(C)Cc3ccccc3)c2=O)no1 | 10.3 |
| FC(F)(F)CCN(Cc1ccon1)C1CCC1 | 1.19 |
| Cc1ccc(NC(=O)C2CCCN2C(=O)C2CC2)nc1 (configuration not stated) | -2.15 |
| Cc1cc(C2CCCN2Cc2cc(-c3ccco3)on2)on1 (configuration not stated) | 1.6 |
| Cc1nnc(N2CCc3cncnc3C2)c(C#N)c1C | -154 |
| CNC(=O)c1cccc(CN2CCC(N(C)Cc3noc(C)n3)C2)c1 (configuration not stated) | 4.37 |
| CCOCCCOC(=O)c1ccc2c(c1)[nH]c(=O)n2C | 3.54 |
| Fc1ccccc1CN1CCC(c2n[nH]c(C3CC3)n2)CC1 | 6.21 |
| CS(=O)(=O)Nc1cccc(CNC(=O)CCc2ccsc2)c1 | 2.24 |
| CCNC(=O)C1CCCN(c2cccc(C(F)(F)F)n2)C1 (configuration not stated) | 3.4 |
| CCOCCN1CCN(CCc2nc3ccccc3c(=O)[nH]2)CC1 | 4.12 |

| SMILES | cytotoxicity at 10 µM [%] |
| --- | --- |
| COc1cc(CN(C)C(=O)NCc2nccs2)ccc1SC | -7.66 |
| NCC1(c2cccc(C(F)(F)F)c2)CCC1 | -4.27 |
| CCCOc1ccc(Cl)cc1NC(=O)NCCC(=O)N(C)C | -0.734 |
| NC(=O)c1cnc(NC2CCN(c3ccccn3)CC2)c(Cl)c1 | 13.8 |
| CCOCCC(=O)Nc1cc(C)cnc1OC | 18.9 |
| CCN(C(C)=O)C(c1cccnc1)c1cc(C)cc(C)c1 (configuration not stated) | 6.72 |
| O=C(NC1CCCN(c2ccc(OC(F)F)cc2)C1)c1cnc[nH]1 (configuration not stated) | -2.15 |
| NS(=O)(=O)N1CCC(CSc2ccccc2)C1 (configuration not stated) | -9.8 |
| Cc1cccc(C(C)(C)CNc2cn[nH]c(=O)c2Cl)c1 | 23.3 |
| CCOC(C)c1nc(Cn2cccn2)cs1 (configuration not stated) | 1.04 |
| NC(=O)CCn1nnc(-c2cc3ccccc3o2)n1 | 4.56 |
| OCC(CO)Nc1ccc2ccc(Cl)c(Cl)c2n1 | -8.82 |
| CCN(C(=O)Nc1nncs1)C(C)c1cccc(OC)c1 (configuration not stated) | 4.84 |
| CN(CC(N)=O)C(=O)C1Cc2cc(Cl)ccc2O1 (configuration not stated) | 2.93 |
| Cc1cc(C2CCCN2c2ncc(C(N)=O)cc2Cl)no1 (configuration not stated) | -4.57 |
| Cc1cc(C(=O)NCCN2CCCC(C)C2)nn1C(C)(C)C (configuration not stated) | 9.34 |
| CCNc1cc2c(nn1)CCN(C(=O)c1ccc(-n3cccn3)nc1)C2 | 5.05 |
| CN(Cc1ccncc1)C(=O)Nc1cnn(CC2CCCO2)c1 (configuration not stated) | -0.291 |
| Cc1noc([C@]23COC[C@H]2CN(C(=O)COC2CCCC2)C3)n1 | -104 |
| Cc1cccc(CN2CC[C@@H]3O[C@@H](C(=O)N4CCN(C)CC4)C[C@@H]32)n1 | 1.04 |
| COCC1COCCC12CCN(S(=O)(=O)c1ccc(C)cc1)CC2 (configuration not stated) | 4.79 |
| Cn1ncc2c1C(COCC1CC1)CN(Cc1ccc(F)cc1)C2 (configuration not stated) | 1.23 |
| COc1ccccc1-n1nc(CC(C)C)nc1CSc1nnc(N)s1 | 1.62 |

| SMILES | cytotoxicity at 10 µM [%] |
| --- | --- |
| CCCn1cc(C(=O)NCCC(=O)NC2CCCCC2)c(C)n1 | -3.31 |
| CCCn1ncc(C(=O)N2CCN([C@H]3CCCC[C@@H]3O)CC2)c1C | -137 |
| CCN(C)S(=O)(=O)N1CCCC(c2cccc(C(=O)O)c2)C1 (configuration not stated) | 0.91 |
| Cc1ccccc1NC(=O)N1CCN(C(=O)C2CC2)[C@@H]2CS(=O)(=O)C[C@@H]21 | 2.78 |
| c1ccc(Cc2n[nH]c(C3CCOC3)n2)cc1 (configuration not stated) | 1.06 |
| COc1cc(C)c(C2CC(=O)Nc3cc(NS(C)(=O)=O)ccc32)cc1C (configuration not stated) | -15 |
| Cc1nc[nH]c1CN(C)Cc1cnn(-c2ccc(F)cc2)c1 | 0.345 |
| CNc1ncc(C(=O)N2CCC(c3ccccc3C(=O)O)C2)cn1 (configuration not stated) | -7.67 |
| c1cncc(Cc2nnc3n2CCN(CC2CCOC2)CC3)c1 (configuration not stated) | -2.11 |
| COC(=O)CCCNC(=O)c1cc(COc2cncc(Cl)c2)on1 | 8.23 |
| CN1CC2(CCN(C(=O)c3[nH]cnc3-c3ccccc3)C2)OC1=O (configuration not stated) | 4.43 |
| CCCOCC(=O)N1CCc2nc(NC)nc(C(=O)N3CCCC3)c2C1 | -109 |
| Nc1nc2c(c(N3CCOCC3)n1)CCN(C(=O)c1ccc[nH]1)CC2 | -2.02 |
| COCCN1CCCC2(CCN(c3ncc(Cl)cc3Cl)C2)C1=O (configuration not stated) | 9.44 |
| Cc1cc(C)c(C(=O)N2CCOC(CCN(C)C)C2)o1 (configuration not stated) | -1.92 |
| Cc1cc(N2CC[C@H](O)C2)n2nc(C)c(C)c2n1 | -3.62 |
| Cc1cc(C)n(CCC2CC(=O)Nc3cc(O)c(C)cc32)n1 (configuration not stated) | -1.74 |
| CC(Oc1ccc2c(c1)OCO2)C(=O)N1CCC(N2CCCC2)CC1 (configuration not stated) | -4.63 |
| O=C1[C@@H]2CN(c3ncc(Cl)cc3F)C[C@]2(C(=O)O)CN1CC1CC1 | -0.33 |
| COc1cccc([C@@H]2CCN(Cc3c[nH]c(C)n3)C[C@H]2O)c1 | -2.89 |
| Cc1nsc(NC(=O)N2CCC(C(C)(C)O)CC2)n1 | 17.5 |
| O=C(O)C(c1ccc2c(c1)OCCO2)N1CCCCCC1 (configuration not stated) | -3.26 |
| O=C(CCc1ccc(O)cc1)N1CCC(Cc2ccc(CO)cc2)C1 (configuration not stated) | 14.8 |

| SMILES | cytotoxicity at 10 µM [%] |
| --- | --- |
| CCCc1nc(C(C)(C)NC(=O)C2CC(=O)N(CC(C)C)C2)no1 (configuration not stated) | -5.31 |
| Cc1ccc(-c2cc(CNC(=O)N3CCSCC3)on2)cc1 | 2.7 |
| O=C1C(NCc2nnc3n2CCCC3)CCCN1c1ccccc1 (configuration not stated) | -9.69 |
| N#Cc1cccnc1N1CCC(C2CCCCCN2C(N)=O)CC1 (configuration not stated) | -2.51 |
| CCc1nnc2n1CCN(Cc1ncc(-c3ccc(Cl)cc3)o1)C2 | -9.66 |
| CC(Cn1ccnc1)NC(=O)NCCc1ccc(Cl)s1 (configuration not stated) | -12.4 |
| COc1cccc(-n2c(C)cc(C(=O)NCCCC(N)=O)c2C)c1 | -11.9 |
| COc1ccc(C(=O)NC(CC(=O)O)c2cccs2)c(OC)c1 (configuration not stated) | -0.463 |
| CSC(C)C(=O)N1CCCN(Cc2nccn2C)CC1 (configuration not stated) | -11.6 |
| Cc1noc(C)c1CCC(=O)N1CCCN(Cc2cscn2)CC1 | -4.51 |
| COc1cccc(CCC(=O)N2CCCCC2Cn2cccn2)c1 (configuration not stated) | -11.3 |
| CCN(CC)CCn1c(=O)oc2ccccc21 | 2.96 |
| CC1c2ncc(CNC(=O)C3CC3)n2CCN1Cc1cccnc1 (configuration not stated) | -3.76 |
| c1cnc(N2CCC3(CCN(CC4CC4)CC3)CC2)nc1 | 0.77 |
| Cc1nc(COC[C@@]23CCC[C@@H]2CN(CC2CCOCC2)C3)cs1 | 7.98 |
| CN(C[C@@H]1CCC[C@@H]2CN(Cc3cccnc3)C[C@@H]21)C1CC1 | 8.01 |
| CC(=O)N1CCCC2(C1)CN(c1ncc(C)cn1)CCO2 (configuration not stated) | 14 |
| O=C(Nc1cc(C(F)(F)F)c[nH]c1=O)C1CCCCN1 (configuration not stated) | -0.924 |
| O=C([C@@H]1COC[C@H]2CN(C3CCOCC3)C[C@H]21)N1CCOCC1 | -4.14 |
| CCn1cc(-n2cc3nc(N4CCN(C)CC4)[nH]cc-3c2=O)cn1 | 1.54 |
